Calls of active or inactive are those of the source. No cut-off for these calls is given here.
Columns and labels:
[1] = test system: Human immunodeficiency virus 1; assay: Reactivation of latent HIV1 NL4-3-Luc expression in human naive CD4+ T cells treated 7 days post-infection measured after 48 hrs by luminescence plate reader analysis relative to SAHA-treated control; type: functional; set-up: concentration or dose not given beside the values
Outline: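 Primary naive CD4+ T cells from healthy HIV-negative donor PBMCs, purified by negative selection. Activated 3 days with anti-CD3/CD28 beads (1 bead:2 cells), anti-IL-4, anti-IL-12p70 and 10 ng/mL TGF-β, then kept 2 days in 30 U/mL IL-2 and infected with NL4-3-Luc. Seven days after infection, 10 000 cells/well exposed to compound for 48 h; BriteGlo luminescence read-out.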

[2] = test system: Human immunodeficiency virus 1; assay: Reactivation of latent HIV1 NL4-3-Luc expression in human naive CD4+ T cells treated 7 days post-infection measured after 48 hrs by luminescence plate reader analysis; type: functional, organism-based, T-cell
[3] = molecular target: Protein kinase C (PKC) (Homo sapiens) (UniProt O94806+P41743+P17252+P05129+Q05655+P05771+Q05513+Q02156+P24723+Q15139+Q04759); assay: Activation of PKC in human Jurkat cells assessed as NF-kappaB reporter gene activation after 24 hrs by FACS analysis; type: cell-based
[4] = test system: Human immunodeficiency virus 1; assay: Reactivation of latent HIV1 NL4-3-Luc expression in human naive CD4+ T cells assessed as HIV-1 RNA expression treated 7 days post-infection by RT-qPCR analysis; type: functional, organism-based; settings: T-cell
[5] = Human immunodeficiency virus 1, NL4-3, T-cell, read-out: EC50

SMILES | Activity ([1]; T-cell) | EC50 ([2]; t-cell) | Activity [1] [%] | EC50 [2, 5] [µM] | Activity [3] | Activity [4]
C[C@@H]1CC(O)/C=C/C(O)C(O)CC(=O)Cc2c(Cl)c(O)cc(O)c2C(=O)O1 (stereo not given in full) | inactive | Not Active |  |  |  | 
C[C@@H]1CC(O)C2C=CC(CC(=O)Cc3c(Cl)c(O)cc(O)c3C(=O)O1)O2 (stereo not given in full) | inactive | Not Active |  |  |  | 
C[C@@H]1C[C@@H](O)[C@@H](O)/C=C\C=C\C(=O)Cc2c(Cl)c(O)cc(O)c2C(=O)O1 |  |  | 25 | 24.9 |  | 
CCC(=O)CCCCC[C@@H]1NC(=O)[C@H]2CCCCN2C(=O)[C@H]([C@@H](C)CC)NC(=O)[C@H](Cc2cn(OC)c3ccccc23)NC1=O [APICIDIN] |  |  | 100 | 0.3 |  | 
C[C@H]1C[C@H]2O[C@@H]2C[C@H](O)/C=C/C(=O)Cc2c(Cl)c(O)cc(O)c2C(=O)O1 [POCHONIN B] |  |  | 98 | 39.6 |  | 
C[C@H]1C[C@H](O)C(Cl)/C=C\C=C\C(=O)Cc2c(Cl)c(O)cc(O)c2C(=O)O1 (stereo not given in full) [POCHONIN C] |  |  | 92 | 6.3 |  | 
C[C@@H]1C[C@@H](O)/C=C\[C@H](O)CCC(=O)Cc2c(Cl)c(O)cc(O)c2C(=O)O1 [POCHONIN N] | inactive | Not Active |  |  |  | 
O=C(NCCSSCCNC(=O)/C(Cc1ccc(O)c(Br)c1)=N/O)/C(Cc1ccc(O)c(Br)c1)=N/O [PSAMMAPLIN A] |  |  | 100 | 0.2 |  | 
C[C@@H]1C[C@H]2O[C@@H]2/C=C\C=C\C(=O)Cc2c(Cl)c(O)cc(O)c2C(=O)O1 [RADICICOL] |  |  | 98 | 9.1 | inactive | Active

Reference: ChEMBL document CHEMBL3124835 (J Nat Prod, 2014)
